Experiments:
[1] = Volume of distribution at steady state in rabbit plasma at 0.5 mg/kg, iv; type: ADME, organism-based, Oryctolagus cuniculus; design: dose 0.5 mg/kg, route intravenous; conditions: read-out: Vdss
Method in brief: (§1)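 Single iv dose of 0.5 mg/kg in rabbits; concentrations measured in rabbit plasma.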

[2] = Inhibition of rabbit coagulation factor 11a using p-nitroaniline as substrate assessed as substrate hydrolysis by spectrophotometrically; design: species or system Oryctolagus cuniculus
Coagulation factor X = molecular target: T1, Coagulation factor X (Oryctolagus cuniculus, UniProt O19045); test: Inhibition of rabbit coagulation factor 10a using N-benzoyl-Ile-Glu-(OH, OMe)-Gly-Arg-pNA as substrate by spectrophotometric analysis
T1 sequence (O19045 whole entry): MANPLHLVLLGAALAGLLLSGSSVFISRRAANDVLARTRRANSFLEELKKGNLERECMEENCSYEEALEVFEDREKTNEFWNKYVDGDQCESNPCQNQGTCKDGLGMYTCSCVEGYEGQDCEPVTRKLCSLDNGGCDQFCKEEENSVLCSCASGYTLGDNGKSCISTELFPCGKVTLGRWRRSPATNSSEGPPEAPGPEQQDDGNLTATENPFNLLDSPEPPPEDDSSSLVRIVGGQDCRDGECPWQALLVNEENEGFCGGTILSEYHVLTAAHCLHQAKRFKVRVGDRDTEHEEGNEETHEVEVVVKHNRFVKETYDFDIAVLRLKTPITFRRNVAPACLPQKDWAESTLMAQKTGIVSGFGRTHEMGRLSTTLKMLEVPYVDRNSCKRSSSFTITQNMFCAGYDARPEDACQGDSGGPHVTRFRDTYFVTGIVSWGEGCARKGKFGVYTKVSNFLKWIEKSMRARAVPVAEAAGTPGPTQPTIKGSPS

[3] = Inhibition of rabbit coagulation factor 11a using p-nitroaniline as substrate assessed as substrate hydrolysis at 37 degC by spectrophotometrically; design: species or system Oryctolagus cuniculus
Method in brief: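 Rabbit FXIa, chromogenic pNA-release read at 405 nm, run at 37 °C. IC50 from duplicate determinations over 8–11 concentrations, converted to Ki by Ki = IC50/(1+[S]/Km), assuming competitive inhibition.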

Trypsin = Trypsin (Homo sapiens, UniProt P07477+P07478+P35030); test: Inhibition of human coagulation trypsin using N-benzoyl-Ile-Glu-(OH, OMe)-Gly-Arg-pNA as substrate by spectrophotometric analysis; type: protein assay
Method in brief: (§2)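 Purified enzymes (α-thrombin; trypsin) in 100 mM sodium phosphate pH 7.5, 200 mM NaCl, 0.5% PEG 8000, 1% DMSO final, room temperature. Enzyme added last to substrate ± inhibitor, with substrate and inhibitor in excess. pNA release read at 405 nm over 10−120 min. IC50 from duplicate runs over 8−11 concentrations, then converted to Ki assuming competitive inhibition, using Km.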

[4] = Half life in rabbit plasma at 0.5 mg/kg, iv; type: ADME, organism-based, Oryctolagus cuniculus; design: dose 0.5 mg/kg, route intravenous; method in brief: as §1
[5] = Inhibition of rabbit coagulation thrombin using pyro-Glu-Pro-Argp-NA as substrate by spectrophotometric analysis; design: species or system Oryctolagus cuniculus
Prothrombin = Prothrombin (Homo sapiens, UniProt P00734); test: Inhibition of human coagulation thrombin using pyro-Glu-Pro-Argp-NA as substrate by spectrophotometric analysis; method in brief: as §2
Coagulation factor VII = molecular target: T2, Coagulation factor VII (Oryctolagus cuniculus, UniProt P98139); test: Inhibition of rabbit coagulation factor 7a using H-(D)-Ile-Pro-Arg-pNA as substrate by spectrophotometric analysis
T2 sequence (P98139 whole entry): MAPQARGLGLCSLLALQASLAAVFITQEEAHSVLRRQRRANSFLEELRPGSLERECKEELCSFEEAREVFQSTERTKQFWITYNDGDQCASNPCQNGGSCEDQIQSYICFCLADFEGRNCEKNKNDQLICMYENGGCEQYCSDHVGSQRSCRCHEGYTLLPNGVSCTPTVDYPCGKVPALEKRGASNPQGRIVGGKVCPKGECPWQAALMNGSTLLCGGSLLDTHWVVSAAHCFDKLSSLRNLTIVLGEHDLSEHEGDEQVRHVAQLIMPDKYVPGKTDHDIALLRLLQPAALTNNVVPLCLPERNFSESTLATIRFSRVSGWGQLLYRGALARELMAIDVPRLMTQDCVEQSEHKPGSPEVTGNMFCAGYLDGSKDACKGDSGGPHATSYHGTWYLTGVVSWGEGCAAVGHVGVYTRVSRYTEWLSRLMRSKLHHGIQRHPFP

With `NC[C@H]1CC[C@H](C(=O)N[C@@H](Cc2ccccc2)c2nc(-c3ccc4c(N)n[nH]c4c3)c(Cl)[nH]2)CC1.O=C(O)C(F)(F)F` the Vd [1] was 0.7 L/kg, the Ki [2] was 0.6 nM and the Ki (Coagulation factor X) was greater than 10 µM. The Ki [3] was 1.2 nM, the Ki (Trypsin) was 23 nM and the half-life [4] was 60 min. For the same compound, the Ki [5] was greater than 20 µM, the Ki (Prothrombin) was greater than 12.6 µM and the Ki (Coagulation factor VII) was 10 µM.

Source: ChEMBL document CHEMBL3351269, “Phenylimidazoles as potent and selective inhibitors of coagulation factor XIa with in vivo antithrombotic activity” (J Med Chem, 2014)
